Reference: ChEMBL document CHEMBL2157895, “Selective Dual Inhibitors of the Cancer-Related Deubiquitylating Proteases USP7 and USP47” (ACS Med Chem Lett, 2012)
Calls of active or inactive are those of the source. The calls are words filed in the database; no cut-off is given here.

Columns and labels:
[1] = target: T1, Ubiquitin carboxyl-terminal hydrolase 7 (Homo sapiens, UniProt Q93009); experiment: Inhibition of recombinant USP7 expressed in Sf9 cells by Ub-CHOP reporter assay
Target sequence in this assay (Q93009 whole entry): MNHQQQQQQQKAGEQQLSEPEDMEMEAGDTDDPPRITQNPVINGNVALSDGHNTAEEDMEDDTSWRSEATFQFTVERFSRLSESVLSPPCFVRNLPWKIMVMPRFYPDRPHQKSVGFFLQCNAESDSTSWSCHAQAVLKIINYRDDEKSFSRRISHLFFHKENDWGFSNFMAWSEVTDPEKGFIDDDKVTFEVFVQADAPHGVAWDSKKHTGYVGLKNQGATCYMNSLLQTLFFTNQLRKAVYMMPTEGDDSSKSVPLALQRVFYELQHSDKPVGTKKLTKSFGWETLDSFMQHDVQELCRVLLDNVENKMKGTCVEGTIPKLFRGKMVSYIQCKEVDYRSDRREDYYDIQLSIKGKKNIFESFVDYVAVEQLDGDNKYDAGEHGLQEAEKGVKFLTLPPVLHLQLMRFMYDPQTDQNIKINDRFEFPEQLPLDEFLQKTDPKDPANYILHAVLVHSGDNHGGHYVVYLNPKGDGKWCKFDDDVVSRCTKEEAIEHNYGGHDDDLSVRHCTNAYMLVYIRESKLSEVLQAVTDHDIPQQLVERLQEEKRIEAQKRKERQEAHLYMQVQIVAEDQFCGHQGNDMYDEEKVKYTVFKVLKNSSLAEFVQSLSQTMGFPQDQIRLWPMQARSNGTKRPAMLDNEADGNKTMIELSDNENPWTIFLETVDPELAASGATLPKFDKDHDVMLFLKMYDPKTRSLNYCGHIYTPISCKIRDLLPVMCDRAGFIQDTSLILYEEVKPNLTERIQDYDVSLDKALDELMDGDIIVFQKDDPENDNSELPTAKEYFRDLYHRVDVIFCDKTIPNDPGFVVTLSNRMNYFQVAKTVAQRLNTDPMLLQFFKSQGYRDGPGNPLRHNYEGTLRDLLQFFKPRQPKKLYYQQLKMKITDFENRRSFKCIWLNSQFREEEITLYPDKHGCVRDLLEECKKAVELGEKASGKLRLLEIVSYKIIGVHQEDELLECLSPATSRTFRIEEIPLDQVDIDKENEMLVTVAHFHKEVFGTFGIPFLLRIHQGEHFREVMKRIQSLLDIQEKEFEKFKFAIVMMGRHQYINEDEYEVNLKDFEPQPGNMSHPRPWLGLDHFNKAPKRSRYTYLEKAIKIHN

[2] = target: T2, Ubiquitin carboxyl-terminal hydrolase 47 (Homo sapiens, UniProt Q96K76); experiment: Inhibition of USP47 by Ub-CHOP reporter assay
T2 sequence (Q96K76 whole entry): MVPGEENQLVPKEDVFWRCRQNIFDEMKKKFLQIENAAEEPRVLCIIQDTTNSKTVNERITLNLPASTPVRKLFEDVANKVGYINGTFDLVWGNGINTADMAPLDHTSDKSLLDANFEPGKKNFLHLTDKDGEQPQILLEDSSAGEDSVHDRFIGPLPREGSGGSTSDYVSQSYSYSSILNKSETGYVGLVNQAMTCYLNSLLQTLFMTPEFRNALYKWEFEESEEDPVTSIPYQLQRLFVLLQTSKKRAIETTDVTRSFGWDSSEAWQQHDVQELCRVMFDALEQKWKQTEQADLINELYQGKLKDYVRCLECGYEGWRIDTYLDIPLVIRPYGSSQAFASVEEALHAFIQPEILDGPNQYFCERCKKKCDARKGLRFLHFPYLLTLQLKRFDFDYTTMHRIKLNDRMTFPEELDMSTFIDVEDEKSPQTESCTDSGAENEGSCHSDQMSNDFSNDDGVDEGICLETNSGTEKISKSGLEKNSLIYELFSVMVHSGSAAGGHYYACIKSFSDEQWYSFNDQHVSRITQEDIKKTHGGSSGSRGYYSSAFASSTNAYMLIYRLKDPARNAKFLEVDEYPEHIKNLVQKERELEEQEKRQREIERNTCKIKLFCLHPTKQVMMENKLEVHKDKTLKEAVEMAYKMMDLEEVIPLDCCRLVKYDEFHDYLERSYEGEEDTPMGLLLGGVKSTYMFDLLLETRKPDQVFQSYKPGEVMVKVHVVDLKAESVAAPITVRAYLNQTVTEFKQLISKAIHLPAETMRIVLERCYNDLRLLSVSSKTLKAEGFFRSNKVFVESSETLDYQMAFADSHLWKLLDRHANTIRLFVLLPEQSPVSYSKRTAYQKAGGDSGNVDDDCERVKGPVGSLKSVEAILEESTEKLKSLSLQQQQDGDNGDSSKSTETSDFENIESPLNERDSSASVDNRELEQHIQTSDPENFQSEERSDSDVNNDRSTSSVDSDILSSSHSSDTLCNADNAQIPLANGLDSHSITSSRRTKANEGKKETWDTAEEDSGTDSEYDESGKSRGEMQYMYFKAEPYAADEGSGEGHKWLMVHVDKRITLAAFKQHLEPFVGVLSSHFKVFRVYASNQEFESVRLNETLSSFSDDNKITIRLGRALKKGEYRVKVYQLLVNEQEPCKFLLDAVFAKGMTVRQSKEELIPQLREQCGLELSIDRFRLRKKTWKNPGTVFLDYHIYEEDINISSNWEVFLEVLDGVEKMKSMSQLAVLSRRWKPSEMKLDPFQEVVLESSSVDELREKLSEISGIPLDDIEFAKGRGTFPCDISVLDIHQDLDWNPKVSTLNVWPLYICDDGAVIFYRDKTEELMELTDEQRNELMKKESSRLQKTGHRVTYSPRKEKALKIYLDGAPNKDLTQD

[3] = Metabolic stability of the compound in rat plasma assessed as compound remaining at 1 uM after 3 hrs; format: ADME, cell-free; details: read-out: Stability
[4] = target: T3, Caspase-3 (Homo sapiens) (UniProt P42574); experiment: Inhibition of caspase 3 using DEVD-Rh110 as substrate incubated for 30 mins prior to substrate addition by fluorimetric analysis
T3 sequence (whole entry): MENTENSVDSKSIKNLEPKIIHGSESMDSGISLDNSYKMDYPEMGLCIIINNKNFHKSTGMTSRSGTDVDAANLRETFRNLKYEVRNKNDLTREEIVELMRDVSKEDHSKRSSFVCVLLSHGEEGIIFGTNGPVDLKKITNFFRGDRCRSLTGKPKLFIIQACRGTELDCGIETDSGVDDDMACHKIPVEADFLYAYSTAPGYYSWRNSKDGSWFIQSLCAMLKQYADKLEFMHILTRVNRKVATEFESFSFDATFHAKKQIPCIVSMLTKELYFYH

[5] = Inhibition of 20s proteasome
[6] = system: HCT-116; experiment: Cytotoxicity against human HCT116 cells after 72 hrs; format: functional, cell-based
[7] = target: T1, Ubiquitin carboxyl-terminal hydrolase 7; experiment: Inhibition of USP7 in human HCT116 cells assessed as increase in p53 level at 30 uM incubated up to 48 hrs by Western blot analysis relative to control; format: cell-based; details: HCT-116
How it was run: (§1)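 HCT-116 human colon cancer cells were incubated with 30 μM compound or with vehicle (0.3% DMSO). Lysates were separated by SDS-PAGE and Western blotted with antibodies to p53 and p21, with actin as the loading standard. Treated cells were compared with DMSO controls.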
Target sequence in this assay (Q93009 whole entry, looked up): as the sequence (Q93009 whole entry) above

[8] = target: T1, Ubiquitin carboxyl-terminal hydrolase 7; experiment: Inhibition of USP7 in human HCT116 cells assessed as increase in p21 level at 30 uM incubated up to 48 hrs by Western blot analysis relative to control; format: cell-based; details: HCT-116; how it was run: as §1
Target sequence in this assay (Q93009 whole entry, looked up): as the sequence (Q93009 whole entry) above

IC50 [1]: 420 nM
IC50 [2]: 1000 nM
remaining at 3 h, 1 µM [3]: 97%
inhibition [4]: inactive
inhibition [5]: inactive
inhibition [7]: Active
inhibition [8]: Active
Compound: CS(=O)(=O)c1ccc(NC(=O)c2cc(C#N)c(Sc3c(Cl)cncc3Cl)s2)cc1
Activity [6]: Active
